{"source": "paper PMC2213236", "about": "(The Journal of Experimental Medicine, 2005)", "key": {"[1]": {"system": "human CD4^+ T cell clones to proinsulin", "type": "cell-based", "details": "for stimulation of clones by insulin and proinsulin: titrated from 1 μM to 0.1 nM, mean of triplicates ± SEM", "summary_of_the_method": "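Clones were cultured in triplicate in IMDM with 5% pooled human serum and irradiated APCs (autologous or HLA-matched PBMCs at 20 Gy, or EBV B-cell lines at 50 Gy). Insulin or proinsulin was used at 10 μg/ml, with anti-HLA DR mAb at 5 μg/ml where indicated. RP-HPLC fractions were tested at 1/400. After 2 d, 3H-thymidine (0.5 μCi/well, 18 h) was added; β-scintillation; mean ± SEM of triplicates.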"}, "HLA DRB1*0404": {"system": "HLA DRB1*0404", "experiment": "HLA DR binding", "design": "species or system human", "details": "compared with the serine-substituted homologue"}, "[2]": {"experiment": "Formation and reduction of the vicinal disulfide bond", "type": "physicochemical", "details": "MS, unpublished data"}, "[3]": {"system": "proinsulin-specific CD4^+ T cell clones from two healthy HLA DR4^+ donors", "experiment": "Proliferation of proinsulin-specific CD4+ T cell clones from healthy donors", "type": "cell-based, human", "details": "13 clones from two healthy HLA DR4^+ donors (6 and 7 clones); unpublished data"}, "murine T cells": {"system": "murine T cells", "details": "first 14 amino acids of the A-chain of bovine insulin; cited from earlier work"}, "human T cells": {"system": "human T cells", "details": "first 14 amino acids of the A-chain of bovine insulin; cited from earlier work"}}, "data": [{"substance": "proinsulin: Recombinant human proinsulin produced in-house, shown to be folded correctly and free of endotoxin", "values": [{"measurement": "stimulation of clones by insulin and proinsulin", "setting": "[1]", "result": "stimulated the clones equally"}]}, {"substance": "KRGIVEQC-CTSISSL (disulfide)", "values": [{"measurement": "effect of the vicinal disulfide bond on binding to HLA DR4", "setting": "HLA DRB1*0404", "result": "did not alter binding to HLA DR4"}, {"measurement": "effect of dithiothreitol on the vicinal disulfide bond", "setting": "[2]; dithiothreitol treatment, mass increased by 2 Dltons", "result": "reduced the vicinal disulfide bond"}]}, {"substance": "KRGIVEQCCTSICSL [KR-A1-13]", "values": [{"measurement": "clones proliferating in response to peptide", "setting": "[3]", "result": "none"}]}, {"substance": "KRGIVDQCCTSICSL", "values": [{"measurement": "potency relative to the human homologue (fold less potent)", "setting": "[1]; mouse vs human insulin A1-13, 50—0.05 μM peptide", "result": "~10 -fold less potent"}]}, {"substance": "S-11: analogue peptide with serine substituted for cysteine at position A11 (KRGIVEQSSTSISSL)", "values": [{"measurement": "effect of TCEP reduction on ability to stimulate the clones", "setting": "[1]; S-11 peptide (1 μM) treated with the disulfide-reducing agent TCEP", "result": "abolished the ability of S-11 to stimulate the clones"}, {"measurement": "formation of the vicinal disulfide bond", "setting": "[2]; S-11 peptide in culture medium", "result": "within minutes"}]}, {"substance": "insulin: clinical grade recombinant insulin", "values": [{"measurement": "HLA DR dependence of the response to insulin", "setting": "[1]; clinical grade recombinant insulin 10 μg/ml, anti-HLA DR mAb 5 μg/ml", "result": "HLA DR dependent"}, {"measurement": "stimulation of clones by insulin and proinsulin", "setting": "[1]", "result": "stimulated the clones equally"}]}, {"substance": "GIVEQCCASVCSLY", "values": [{"measurement": "recognition by T cells after immunization", "setting": "murine T cells", "result": "recognized"}, {"measurement": "recognition by T cells after immunization", "setting": "human T cells", "result": "recognized"}]}, {"substance": "S-6: serine substituted for the cysteine at A6", "values": [{"measurement": "proliferation of T cell clones to RP-HPLC fractions", "setting": "[1]; S-6 peptide in similar experiments, unpublished data", "result": "No fractions stimulated proliferation"}]}]}
